Measured values: ChEMBL document CHEMBL3745674, “Inhibitors of HIV-1 attachment: The discovery and structure-activity relationships of tetrahydroisoquinolines as replacements for the piperazine benzamide in the 3-glyoxylyl 6-azaindole pharmacophore” (Bioorg Med Chem Lett, 2016)

How the values were obtained:
[1] = AUC(last) in rat at 5 mg/kg, po; type: ADME, organism-based; design: dose 5 mg/kg, time 0 - last, route oral; settings: in vivo
Method in brief: (§1)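 Oral dosing in rat at 5 mg/kg in PEG 400/ethanol (90:10 v/v) vehicle.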

[2] = Cmax in rat at 5 mg/kg, po; type: ADME, organism-based; design: dose 5 mg/kg, route oral; settings: in vivo; method in brief: as §1
[3] = Permeability of compound at pH 5.5 by PAMPA; type: ADME; settings: read-out: permeability
Method in brief: (§2)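 Passive permeability by PAMPA at pH 7.4 and pH 5.5, reported in nm/s.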

[4] = Volume of distribution at steady state in rat at 1 mg/kg, iv; type: ADME, organism-based; settings: in vivo, read-out: Vdss
Method in brief: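 Intravenous dosing in rat at 1 mg/kg. Plasma clearance and volume of distribution were determined.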

[5] = Permeability of compound at pH 7.4 by PAMPA; type: ADME; settings: read-out: permeability; method in brief: as §2
Liver [6] = assay: Drug level in Aroclor-1254-induced rat liver S9 fraction treated with 1-(4-methoxy-7-(3-methyl-1H-1,2,4-triazol-1-yl)-1H-pyrrolo[2,3-c]pyridin-3-yl)-2-(5-(pyridin-2-yl)-3,4-dihydroisoquinolin-2(1H)-yl)ethane-1,2-dione assessed as compound formation incubated at 37 degC for 4.5 hrs; type: ADME, subcellular; settings: s9, 4.5 h
Liver [7] = assay: Drug metabolism in Aroclor-1254-induced rat liver S9 fraction assessed as 1-(1-hydroxy-5-(pyridin-2-yl)-3,4-dihydroisoquinolin-2(1H)-yl)-2-(4-methoxy-7-(3-methyl-1H-1,2,4-triazol-1-yl)-1H-pyrrolo[2,3-c]pyridin-3-yl)ethane-1,2-dione formation incubated at 37 degC for 4.5 hrs; type: ADME, subcellular; settings: s9, 4.5 h

Structure (SMILES)	AUC(0-t) [1]	Cmax [2]	Papp [3]	further results
COc1cnc(-n2cnc(C)n2)c2[nH]cc(C(=O)C(=O)N3CCN(C(=O)c4ccccc4)CC3)c12	52 µM·h	6.4 µM		
COc1cnc(-c2cc(C(=O)O)[nH]n2)c2[nH]cc(C(=O)C(=O)N3CCc4c(cccc4-c4ccccn4)C3)c12			3.2 ×10⁻⁶ cm/s	
COc1cnc(-n2cnc(C)n2)c2[nH]cc(C(=O)C(=O)N3CCc4c(ncnc4-c4ccccn4)C3)c12	41 µM·h	10 µM	24.4 ×10⁻⁶ cm/s	Vd [4]: 0.33 L/kg; Papp [5]: 29.4 ×10⁻⁶ cm/s
COc1cnc(-n2cnc(C)n2)c2[nH]cc(C(=O)C(=O)N3CCc4c(-c5ccccn5)cccc4C3O)c12 (stereo not given)				Drug metabolism (Liver [6]): metabolite_detected
COc1cnc(-n2cnc(C)n2)c2[nH]cc(C(=O)C(=O)N3CCc4c(cccc4-c4ccccn4)C3)c12				Drug metabolism (Liver [7]): metabolite_detected
